Measured values from ChEMBL document CHEMBL2331494, “First synthesis and biological evaluation of indeno[2,1-e]pyrazolo[3,4-b]pyrazin-5-one and related derivatives” (2013).
Converted amounts (≈) assume the structure as drawn.

Tests used:
Assay type in all cases: functional
Escherichia coli = experiment: Antibacterial activity against Escherichia coli AUMC B-53 assessed as diameter of growth inhibition zone at 20 mg/ml at 28 degC after 48 hrs; details: AUMC B-53, 48 h, read-out: DIZ
How it was run: (§1)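 Inocula: each bacterial strain grown 48 h in nutrient broth (30 ml per flask). For the assay, 1 ml microbial suspension and 15 ml nutrient agar were poured into each 10 cm Petri plate, compound solutions were applied, and the diameter of the inhibition zone was read.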

Pseudomonas aeruginosa = experiment: Antibacterial activity against Pseudomonas aeruginosa AUMC B-73 g assessed as diameter of growth inhibition zone at 20 mg/ml at 28 degC after 48 hrs; details: read-out: DIZ; how it was run: as §1
Geotrichum candidum = experiment: Antifungal activity against Geotrichum candidum AUMC 226 assessed as diameter of growth inhibition zone at 20 mg/ml at 28 degC after 7 days; details: AUMC 226, 168 h, read-out: DIZ
How it was run: (§2)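 Inocula: each fungus grown 7 days in Sabouraud's dextrose broth (30 ml per flask). Plates were 10 cm Petri dishes with 1 ml microbial suspension and 15 ml Sabouraud's dextrose agar each. Compound solutions were applied and the diameter of the growth inhibition zone was recorded.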

Bacillus cereus = experiment: Antibacterial activity against Bacillus cereus AUMC B-52 assessed as diameter of growth inhibition zone at 20 mg/ml at 28 degC after 48 hrs; details: AUMC B-52, 48 h, read-out: DIZ; how it was run: as §1
Aspergillus flavus [1] = experiment: Antifungal activity against Aspergillus flavus AUMC 1276 assessed as diameter of growth inhibition zone at 20 mg/ml at 28 degC after 7 days; details: AUMC 1276, 168 h, read-out: DIZ; how it was run: as §2
Staphylococcus aureus = experiment: Antibacterial activity against Staphylococcus aureus AUMC B-54 assessed as diameter of growth inhibition zone at 20 mg/ml at 28 degC after 48 hrs; details: AUMC B-54, 48 h, read-out: DIZ; how it was run: as §1
Serratia marcescens = experiment: Antibacterial activity against Serratia marcescens AUMC B-55 assessed as diameter of growth inhibition zone at 20 mg/ml at 28 degC after 48 hrs; details: AUMC B-55, 48 h, read-out: DIZ; how it was run: as §1
Micrococcus luteus = experiment: Antibacterial activity against Micrococcus luteus AUMC B-112 assessed as diameter of growth inhibition zone at 20 mg/ml at 28 degC after 48 hrs; details: AUMC B-112, 48 h, read-out: DIZ; how it was run: as §1
Trichophyton rubrum [2] = experiment: Antifungal activity against Trichophyton rubrum AUMC 1804 assessed as diameter of growth inhibition zone at 20 mg/ml at 28 degC after 7 days; details: AUMC 1804, 168 h, read-out: DIZ; how it was run: as §2
[3] = system: Scopulariopsis brevicaulis; experiment: Antifungal activity against Scopulariopsis brevicaulis AUMC 729 assessed as diameter of growth inhibition zone at 20 mg/ml at 28 degC after 7 days; details: AUMC 729, 168 h, read-out: DIZ; how it was run: as §2
Candida albicans = experiment: Antifungal activity against Candida albicans AUMC 418 assessed as diameter of growth inhibition zone at 20 mg/ml at 28 degC after 7 days; details: AUMC 418, 168 h, read-out: DIZ; how it was run: as §2
Fusarium oxysporum = experiment: Antifungal activity against Fusarium oxysporum AUMC 5119 assessed as diameter of growth inhibition zone at 20 mg/ml at 28 degC after 7 days; details: AUMC 5119, 168 h, read-out: DIZ; how it was run: as §2
Aspergillus flavus [4] = experiment: Antifungal activity against Aspergillus flavus AUMC 3214 assessed as growth inhibition at 28 degC after 7 days; details: for MIC: Aspergillus flavus, AUMC 3214, 168 h
Trichophyton rubrum [5] = experiment: Antifungal activity against Trichophyton rubrum AUMC 1804 assessed as growth inhibition at 28 degC after 7 days; details: for MIC: Trichophyton rubrum, AUMC 1804, 168 h

| MIC (Aspergillus flavus [4]) | MIC (Trichophyton rubrum [5]) | SMILES | zone of inhibition at 20000 µg/mL (Escherichia coli) | zone of inhibition at 20000 µg/mL (Pseudomonas aeruginosa) | zone of inhibition at 20000 µg/mL (Geotrichum candidum) | zone of inhibition at 20000 µg/mL (Bacillus cereus) | zone of inhibition at 20000 µg/mL (Aspergillus flavus [1]) | zone of inhibition at 20000 µg/mL (Staphylococcus aureus) | zone of inhibition at 20000 µg/mL (Serratia marcescens) | zone of inhibition at 20000 µg/mL (Micrococcus luteus) | zone of inhibition at 20000 µg/mL (Trichophyton rubrum [2]) | zone of inhibition at 20000 µg/mL [3] | zone of inhibition at 20000 µg/mL (Candida albicans) | zone of inhibition at 20000 µg/mL (Fusarium oxysporum) | diameter of the inhibition zone (DIZ) (Aspergillus flavus [4]) | diameter of the inhibition zone (DIZ) (Trichophyton rubrum [5]) |
| --- | --- | --- | --- | --- | --- | --- | --- | --- | --- | --- | --- | --- | --- | --- | --- | --- |
| 2500 µg/mL (≈ 6490 µM) | 300 µg/mL (≈ 778 µM) | Cc1nn(-c2ccccc2)c2nc3c(nc12)/C(=N\NC(N)=S)c1ccccc1-3 | 0 mm | 0 mm | 17 mm | 0 mm | 16 mm | 8 mm | 0 mm | 0 mm | 30 mm | 0 mm | 0 mm | 0 mm | 14 mm | 14 mm |
| 20000 µg/mL (≈ 47500 µM) | 600 µg/mL (≈ 1430 µM) | Cc1nn(-c2ccccc2)c2nc3c(nc12)/C(=C/c1ccccc1Cl)c1ccccc1-3 | 8 mm | 8 mm | 0 mm | 0 mm | 9 mm | 10 mm | 0 mm | 0 mm | 26 mm | 0 mm | 0 mm | 0 mm | 9 mm | 10 mm |
| 5000 µg/mL (≈ 11800 µM) | 600 µg/mL (≈ 1410 µM) | Cc1nn(-c2ccccc2)c2nc3c(nc12)/C(=N/N=C1/NC(=O)CS1)c1ccccc1-3 | 8 mm | 8 mm | 10 mm | 0 mm | 12 mm | 10 mm | 0 mm | 0 mm | 26 mm | 0 mm | 0 mm | 0 mm | 10 mm | 12 mm |
| 2500 µg/mL (≈ 5020 µM) | 300 µg/mL (≈ 603 µM) | CCOC(=O)C1S/C(=N\N=C2/c3ccccc3-c3nc4c(nc32)c(C)nn4-c2ccccc2)NC1=O (stereo unspecified) | 8 mm | 8 mm | 10 mm | 0 mm | 13 mm | 8 mm | 0 mm | 0 mm | 30 mm | 0 mm | 0 mm | 0 mm | 10 mm | 16 mm |
| 150 µg/mL (≈ 435 µM) | 80 µg/mL (≈ 232 µM) | Clc1ccccc1C(c1ccccc1)(c1ccccc1)n1ccnc1 [CLOTRIMAZOLE] | – | – | 26 mm | – | 44 mm | – | – | – | 36 mm | 28 mm | 24 mm | 20 mm | 15 mm | 35 mm |
| 2500 µg/mL (≈ 5150 µM) | 300 µg/mL (≈ 618 µM) | Cc1nn(-c2ccccc2)c2nc3c(nc12)/C(=N/N=c1/[nH]c(-c2ccccc2)cs1)c1ccccc1-3 | 8 mm | 0 mm | 10 mm | 0 mm | 16 mm | 10 mm | 0 mm | 0 mm | 30 mm | 0 mm | 0 mm | 0 mm | 12 mm | 14 mm |

More lines, now with the values behind:

| SMILES | MIC (Aspergillus flavus [4]) | MIC (Trichophyton rubrum [5]) | zone of inhibition at 20000 µg/mL (Escherichia coli) | zone of inhibition at 20000 µg/mL (Pseudomonas aeruginosa) | zone of inhibition at 20000 µg/mL (Geotrichum candidum) | zone of inhibition at 20000 µg/mL (Bacillus cereus) | zone of inhibition at 20000 µg/mL (Aspergillus flavus [1]) | zone of inhibition at 20000 µg/mL (Staphylococcus aureus) | zone of inhibition at 20000 µg/mL (Serratia marcescens) | zone of inhibition at 20000 µg/mL (Micrococcus luteus) | zone of inhibition at 20000 µg/mL (Trichophyton rubrum [2]) | zone of inhibition at 20000 µg/mL [3] | zone of inhibition at 20000 µg/mL (Candida albicans) | zone of inhibition at 20000 µg/mL (Fusarium oxysporum) | diameter of the inhibition zone (DIZ) (Aspergillus flavus [4]) | diameter of the inhibition zone (DIZ) (Trichophyton rubrum [5]) |
| --- | --- | --- | --- | --- | --- | --- | --- | --- | --- | --- | --- | --- | --- | --- | --- | --- |
| CCOC(=O)/C(C#N)=C1\c2ccccc2-c2nc3c(nc21)c(C)nn3-c1ccccc1 | – | – | 8 mm | 8 mm | 0 mm | 0 mm | 0 mm | 8 mm | 0 mm | 0 mm | 0 mm | 0 mm | 10 mm | 0 mm | – | – |
| Cc1nn(-c2ccccc2)c2nc3c(nc12)C(=O)c1ccccc1-3 | – | – | 10 mm | 0 mm | 0 mm | 0 mm | 0 mm | 8 mm | 0 mm | 0 mm | 0 mm | 0 mm | 0 mm | 0 mm | – | – |
| Cc1nn(-c2ccccc2)c2nc3c(nc12)Cc1ccccc1-3 | – | – | 0 mm | 0 mm | 0 mm | 0 mm | 0 mm | 8 mm | 0 mm | 0 mm | 0 mm | 0 mm | 0 mm | 0 mm | – | – |
| Cc1nn(-c2ccccc2)c2nc3c(nc12)/C(=N/N)c1ccccc1-3 | – | – | 8 mm | 0 mm | 0 mm | 0 mm | 0 mm | 8 mm | 0 mm | 0 mm | 0 mm | 0 mm | 0 mm | 0 mm | – | – |
| O=C(N[C@H](CO)[C@H](O)c1ccc([N+](=O)[O-])cc1)C(Cl)Cl [CHLORAMPHENICOL] | – | – | 18 mm | 18 mm | – | 22 mm | – | 18 mm | 20 mm | 20 mm | – | – | – | – | – | – |
| Cc1nn(-c2ccccc2)c2nc3c(nc12)/C(=N\O)c1ccccc1-3 | – | – | 0 mm | 8 mm | 0 mm | 0 mm | 0 mm | 8 mm | 0 mm | 0 mm | 0 mm | 0 mm | 0 mm | 0 mm | – | – |
